Shown are actives, neighbours in structure and some others; about 3.7% of the full set was active somewhere.
MDM2 E3 inh – inhibitors of human Mdm2 E3 ubiquitin ligase | cell-based MDM2 ubiquitination luciferase reporter, 2 h; 0 = plate control, 100 = twice control, blank-subtracted | AID 1230 | 210,000 tested, 0.11% active | signal enhancement, % at 5 µM | Q00987;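 active means signal enhancement of 30% or more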;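 further: luminescence tracks abundance of the self-degrading MDM2-luciferase fusion protein; higher signal means inhibition of MDM2 E3 ligase activity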
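Assay system: mammalian cells stably expressing self-ubiquitinating, self-degrading MDM2 E3–luciferase fusion. Quantity: 2000 cells in each well. Medium: DMEM culture medium. Compound dosing: single-point 5 µM. Timing: cell settling 4 h, compound treatment 2 h, both 37 °C. Technique: luciferase luminescence. Read-out basis: percent signal gain over controls, blank-subtracted. Benchmarks: plate controls and plate blanks.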
KCC2 mod – modulates chloride dependent transport by human KCC2; AID 1456; 190,000 tested, 2.2% active; KCC2 cells, thallium flux FluoZin-2 fluorescence; Q9H2X9; B-score of Tl+ flux slope (higher = more flux/activation; lower = inhibition) at 10 µM;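 active means thallium flux slope and its plate-corrected score both differing from the plate sample mean at a set confidence after two filtering rounds, in either direction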;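 further: slope of fluorescence scaled to starting intensity during 10 to 20 s after thallium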
PKD1 kinase inh – PKD1 (human) kinase inhibition; Q15139; PKD1 kinase fluorescence polarization assay; inhibition, % (concentration not given with the values); 200,000 tested, 0.056% active; AID 797; in the data active means inhibition above about 50%
Target sequence (Q15139 whole entry, looked up): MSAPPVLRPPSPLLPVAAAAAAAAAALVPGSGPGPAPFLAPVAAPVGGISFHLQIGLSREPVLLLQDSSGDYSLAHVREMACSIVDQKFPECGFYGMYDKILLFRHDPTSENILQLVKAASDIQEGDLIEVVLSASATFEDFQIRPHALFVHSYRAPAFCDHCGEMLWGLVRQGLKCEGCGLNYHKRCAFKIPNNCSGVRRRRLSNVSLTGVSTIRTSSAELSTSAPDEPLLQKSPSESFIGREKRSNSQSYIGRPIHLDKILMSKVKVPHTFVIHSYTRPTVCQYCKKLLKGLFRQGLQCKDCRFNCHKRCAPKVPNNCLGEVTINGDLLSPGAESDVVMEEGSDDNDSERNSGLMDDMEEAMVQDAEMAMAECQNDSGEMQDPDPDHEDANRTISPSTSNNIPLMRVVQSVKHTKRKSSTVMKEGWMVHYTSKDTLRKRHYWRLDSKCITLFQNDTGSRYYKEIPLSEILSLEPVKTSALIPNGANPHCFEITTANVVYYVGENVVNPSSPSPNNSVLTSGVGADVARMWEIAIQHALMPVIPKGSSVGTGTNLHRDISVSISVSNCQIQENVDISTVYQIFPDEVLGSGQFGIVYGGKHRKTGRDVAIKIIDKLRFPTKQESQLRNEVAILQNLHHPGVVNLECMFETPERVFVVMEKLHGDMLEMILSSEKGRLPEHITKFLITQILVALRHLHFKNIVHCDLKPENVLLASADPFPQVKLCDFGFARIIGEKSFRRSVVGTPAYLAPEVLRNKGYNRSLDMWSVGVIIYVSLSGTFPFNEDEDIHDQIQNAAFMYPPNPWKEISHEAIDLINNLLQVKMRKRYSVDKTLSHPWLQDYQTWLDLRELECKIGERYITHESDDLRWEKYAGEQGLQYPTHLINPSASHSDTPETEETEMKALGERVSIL
ROMK mod – modulates human ROMK potassium channel activity; P48048; Tet-inducible ROMK, thallium flux fluorescence; actives lie on both sides; B-score at 10 µM; 130,000 tested, 2% active;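 active means signal ratio slope over the read window, or its plate-corrected B-score, at least 3 SD from the plate mean, either direction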;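 further: B-score of the F/F0 ratio slope over 7 to 12 s after thallium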
m-calpain inh – blocks pig calpain II enzyme activity; purified calpain II, fluorogenic peptide substrate, 30 min; inhibition, % at 16 µM; 220,000 tested, 0.37% active; AID 1236;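 active means inhibition above about 50%, limit read from the data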
Arbovirus inh – antivirals against arbovirus infection; 200,000 tested, 0.37% active; arbovirus infection cell-based antiviral screen; inhibition, % at 10 µM; in the data active means inhibition above about 30%
ROMK hit retest – retested hit modulating human ROMK potassium channel; normalized thallium flux (F/F0 slope) at 10 µM; shares compounds with ROMK mod; ROMK thallium flux, fluorescence ratio; active compounds read low; AID 1917; 3,000 tested, 54% active;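 active means Flux at 10 µM at least 3 SD below or above vehicle control mean in one or both replicates; inconclusive means no clear call, values can overlap the other calls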
Active calls of the source: *; i = inactive; ? = inconclusive; / = no result given.

SMILES	MDM2 E3 inh	KCC2 mod	PKD1 kinase inh	ROMK mod	m-calpain inh	Arbovirus inh	ROMK hit retest
CCCN(CCC)S(=O)(=O)c1ccc(Cl)c(OC)c1	-5	-0.36	-3	-16*	27	0	?
Cc1ccc(C(N)=Nc2ccccc2)cc1	-1	0.6	/	/	-9	/	/
O=Cc1cc2ccccc2nc1SCc1ccc(Cl)cc1	-11	0.51	-8	/	-69	-13	/
O=C(CC(=O)Nc1cccc(Cl)c1)N/N=C\c1ccccc1	-13	0.39	8	/	21	-2	/
CCN(CC)c1ccc(/C=N/NC(=O)c2ccc3nc[nH]c3c2)cc1	-11	0.034	/	/	15	/	0.076
O=C(COC(=O)/C=C/c1ccc([N+](=O)[O-])cc1)NCc1ccc2c(c1)OCO2	-14	-0.061	/	/	20	/	0.079
O=C(N1CCN(c2ccccn2)CC1)C(Cl)(Cl)Cl	-7	0.44	16	-0.47	10	-7	/
O=C(COc1cc(Cl)c(Cl)cc1Cl)N1CCN(c2ccccn2)CC1	-88	0.036	1	-3*	7	3	0.066*
COc1ccc2cc(C(c3nnnn3Cc3ccc(F)cc3)N3CCCCCC3)c(=O)[nH]c2c1 (stereo unspecified)	-12	-0.11	-5	/	-65	-1	0.056*
CC1=CC(C)(C)N(C(=O)CNC2CCCCC2)c2cc(C)ccc21	-4	0.41	1	-7.1*	26	10	0.051*
COc1ccc(C(C[N+](=O)[O-])c2c(-c3ccccc3)cc3ccccn23)cc1OC (stereo unspecified)	-17	-0.49	-7	-3.7*	-39	-10	0.064*
O=S(=O)(c1ccc(Cl)c(NC(=S)Nc2cccc(O)c2)c1)N1CCOCC1	-49	0.27	2	-0.22	-5	-2	/
O=C(/C=C\Nc1ccc2c(c1)OCO2)c1ccc2c(c1)OCO2	-65	/	-11	/	-35	-34	0.059*
CCN(CC)c1ccc2cc(C(C)=O)c(=O)oc2c1	-8	i	2	/	-28	-3	/
CC1(C)CCCN(C(=O)c2coc(=O)c(Br)c2)C1	-5	/	11	/	16	7	/
CCN(CC)S(=O)(=O)c1ccc(S(=O)(=O)N(CC(=O)Nc2ccccc2)Cc2ccco2)cc1	2	-0.067	-10	-0.071	15	-4	/
N#C/C(=C\c1ccccc1)C(=O)N(c1ccccn1)C1CCCCC1	-4	-1.9	1	/	-9	3	0.045*
O=C(COc1ccc(Oc2ccccc2)cc1)NCc1cn2ccccc2n1	7	-0.15	7	2.9*	19	-13	0.081
COc1cc(NC(=O)C2CCN(S(=O)(=O)c3ccc(Cl)cc3)CC2)ccc1-n1cnnn1	-15	0.02	7	/	-25	-39	0.053*
CC(=O)Oc1cccc(N2C(=O)c3ccc(C(=O)Nc4cccnc4)cc3C2=O)c1	-8	2.8	-6	-0.028	-21	4	/
O=c1c2ccccc2nc(/C=C/c2ccc([N+](=O)[O-])cc2)n1CCCO	-11	-0.38	-6	-0.88	2	-6	/
CN(C)c1cccc(NC(=O)c2ccco2)c1	-9	0.5	-1	2.6*	18	-6	0.077
O=C(c1ccco1)N1CCN(C(=O)N2c3ccccc3Sc3ccccc32)CC1	-3	-1.7	-6	-3*	4	-23	0.073
N#CCOC(=O)/C=C/c1ccc2c(c1)OCO2	-4	0.96	2	-0.54	-58	6	/
c1coc(CNc2ncnc3sc4c(c23)CCCCC4)c1	-11	-0.77	6	/	3	8	0.062*
O=c1[nH]c(CN2CCCCC2)nc2c1C1(CCCCC1)Cc1ccccc1-2	-4	-0.77	-2	0.82	-39	0	/
CN(C)/C=C(/C(=O)c1ccc(Cl)cc1)S(=O)(=O)c1ccc(Cl)cc1	-7	-0.1	-7	/	-23	7	0.082
